Screens: PubChem, Sanford-Burnham Center for Chemical Genomics
SUMO1-SIM PPI: alters human SUMO1 binding to SIM partners; SUMO1 binding to a labelled peptide, TR-FRET, 1 h; inhibition, % at 20 µM; 0.33% of 360,000 active; in the data active means inhibition above about 37%
Target sequence (P63165 whole entry, looked up): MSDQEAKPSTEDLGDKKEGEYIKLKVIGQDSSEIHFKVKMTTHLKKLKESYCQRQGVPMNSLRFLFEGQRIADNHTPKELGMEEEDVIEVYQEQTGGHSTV
LMPTP inh: LMPTP (human) inhibition; 0.22% of 360,000 active; P24666; inhibition, % at 20 µM; recombinant LMPTP-A, OMFP fluorogenic substrate, fluorescence intensity;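 active means compounds that cut the enzyme signal by at least half of the control window in the single-dose screen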
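Material: LMPTP-A; amount: 0.625 nM enzyme; doses: single 20 µM dose; times: reaction 50 min, room temperature, dark; technique: fluorescence intensity of OMFP turnover product; benchmarks: no-enzyme and uninhibited controls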
DNMT1 block: DNMT1 (human) enzyme inhibition | DNMT1 molecular beacon, Hinp1I cleavage, fluorescence | inhibition (reported as % activation of signal), % at 10 µM | 0.83% of 360,000 active; in the data active means inhibition above about 50%
NadD block: inhibitors of Staphylococcus aureus NadD; purified NadD enzyme, colorimetric absorbance read-out; inhibition, % at 20 µM; 0.78% of 360,000 active; in the data active means inhibition above about 26%
Scp-1 inhibitor: blocks human Scp-1 phosphatase activity | 0.88% of 340,000 active | Recombinant Scp1, phosphopeptide, malachite green phosphate absorbance | inhibition, % at 20 µM | Q9GZU7;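 active means inhibition above about 50% at 20 µM, limit read from the data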
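Times: enzyme reaction 45 min at room temperature, colour 5 min, stabilisation 30 min. Material: SCP-1 catalytic fragment, aa 76-261. Medium: Acidic Tris acetate buffer with magnesium and detergent. Signal: colorimetric free-phosphate detection, absorbance 630 nm. Read-out basis: % inhibition of SCP-1 phosphate liberation. Reagent: Phosphorylated 17-residue peptide substrate.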
STEP block: inhibitors of human striatal-enriched phosphatase STEP; P54829; recombinant STEP, OMFP fluorogenic substrate, fluorescence; inhibition, % at 20 µM; 0.25% of 360,000 active; AID 588621;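 active means inhibition at 20 µM, scaled per plate between control wells, above about 37%, limit read from the data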
Target sequence (P54829 whole entry, looked up): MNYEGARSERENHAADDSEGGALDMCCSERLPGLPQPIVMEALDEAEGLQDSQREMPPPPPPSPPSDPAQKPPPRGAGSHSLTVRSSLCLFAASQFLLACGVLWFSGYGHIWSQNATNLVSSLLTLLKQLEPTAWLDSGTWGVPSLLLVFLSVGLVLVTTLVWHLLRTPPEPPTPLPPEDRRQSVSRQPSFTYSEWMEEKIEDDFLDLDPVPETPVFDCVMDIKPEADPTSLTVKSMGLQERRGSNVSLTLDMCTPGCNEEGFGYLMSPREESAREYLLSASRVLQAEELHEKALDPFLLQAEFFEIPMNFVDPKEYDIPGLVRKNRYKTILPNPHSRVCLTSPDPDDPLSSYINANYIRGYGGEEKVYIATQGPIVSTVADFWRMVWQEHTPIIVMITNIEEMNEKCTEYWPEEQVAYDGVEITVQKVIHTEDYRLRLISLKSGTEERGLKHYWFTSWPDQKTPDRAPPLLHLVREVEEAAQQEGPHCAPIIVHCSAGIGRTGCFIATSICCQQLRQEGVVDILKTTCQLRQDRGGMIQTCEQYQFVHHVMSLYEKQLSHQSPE
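Test system: STEP tyrosine phosphatase / Reagent: OMFP at 25 µM / Doses: 20 µM, 1% DMSO / Read-out: percent inhibition scaled to no-enzyme and uninhibited-enzyme controls, plate-pattern corrected / Detection: FITC-channel fluorescence of OMFP product / Medium: Bis-Tris buffer pH 6.0, 2.5 mM DTT, 0.005% Tween 20 / Schedule: 20 min at room temperature, dark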
NadD inh conf: NadD (S. aureus) inhibition, single concentration confirmation | inhibition, % at 20 µM | purified S. aureus NadD, colorimetric enzyme assay | AID 624309 | 13% of 2,000 active | shares compounds with NadD block; in the data active means inhibition mostly above about 42%, no sharp cut-off; inactive means mostly below about 42%
A number is an active result; i = inactive; nt = no result shown. Hits are enriched below; roughly 2.4% of the tested compounds scored in any of these assays.

SMILES	SUMO1-SIM PPI	LMPTP inh	DNMT1 block	NadD block	Scp-1 inhibitor	STEP block	NadD inh conf
COC(=O)c1nn(-c2ccccc2)ccc1=O	i	i	i	i	i	i	nt
O=C(O)c1cccc(NC(=S)N/N=C/c2ccccc2OCc2ccc(Br)cc2)c1	i	i	i	45.3	i	i	64.1
COc1cc(/C=C(\C#N)C(=O)NC(C)C)ccc1OCc1ccc(C(=O)O)cc1	i	i	i	i	i	i	nt
CCCS(=O)(=O)NC(=O)C1(C)CCCN(C(=O)c2ccc(C(F)(F)F)nc2C)C1 (stereo unspecified)	i	i	i	i	nt	i	nt
Cc1ccc(C(C#N)c2ccc3c(C(F)(F)F)cc(C(F)(F)F)nc3n2)cc1 (stereo unspecified)	i	i	i	i	i	i	nt
Cc1ccc(NC(=O)c2cc(C(=O)c3cc(Cl)ccc3O)cn(-c3ccc(C)cc3)c2=O)cc1	i	i	i	31	i	i	i
CCc1nnc(NC(=O)c2cc(S(=O)(=O)N3CCN(c4ccccc4)CC3)ccc2Cl)s1	i	i	i	31	i	i	i
O=C(C1=C[C@@H]2[C@H]3C(=O)N(c4ccc(Cl)cc4)C(=O)[C@H]3[C@@H](C(=O)c3ccc(Cl)cc3)N2C=C1)c1ccccc1	i	i	i	43	i	i	i
O=[N+]([O-])c1ccc2[nH]cc(S(=O)(=O)N3CCN(c4cccc(Cl)c4)CC3)c2c1	i	i	i	31	i	i	i
c1ccc(CN(Cc2ccccc2)C(c2ccnc3ccccc23)c2nnnn2-c2ccc3c(c2)OCCO3)cc1 (stereo unspecified)	i	i	nt	40	nt	nt	i
CCOC(=O)C1=C(c2ccccc2)N=c2s/c(=C\c3cc(OC)c(OC)c(OC)c3)c(=O)n2C1c1cccs1 (stereo unspecified)	i	i	i	i	i	i	nt
Cc1ccc(C2(SCC(N)C(=O)O)c3ccccc3-c3ccccc32)cc1 (stereo unspecified)	i	i	i	38.9	i	i	53.6
Cc1cccc(C)c1-n1nnnc1C(c1ccnc2ccccc12)N(C)Cc1ccc(Cl)c(Cl)c1 (stereo unspecified)	i	i	nt	29	nt	nt	i
COc1cc2c(cc1NC(=O)c1cc(-c3ccncc3)nc3ccccc13)oc1ccccc12	i	i	i	48	i	i	i
O=c1[nH]c(C2CCN(S(=O)(=O)c3ccc(C(F)(F)F)cc3)CC2)nc2c1nnn2Cc1cccc(F)c1	i	i	i	31	i	i	i
O=C(/C=C/c1cccs1)c1cc(Cl)ccc1O	i	i	i	i	i	i	nt
Cc1ccc(-c2cc(C(F)F)n3ncc(C(=O)Nc4ccc(S(=O)(=O)Nc5ccccc5C)cc4)c3n2)cc1	i	i	i	36	i	i	i
O=C(c1cccc(S(=O)(=O)N2CCc3ccccc32)c1)N1CCN(c2ccccc2)CC1	i	i	i	i	i	i	nt
O=C1NC(c2ccccc2)=C(c2ccc3ccccc3n2)C(c2ccc(F)cc2)N1 (stereo unspecified)	i	i	i	i	i	i	nt
Cc1ccc(Cl)cc1NC(=S)N(CCCN1CCN(C)CC1)Cc1cccs1	i	i	i	i	i	i	nt
CC(C)(C)n1nc2c(c1NC(=O)c1ccc(S(=O)(=O)N3CCCC3)cc1)CSC2	i	i	i	31.2	i	i	47.7
COc1ccc(-c2ccc3c(c2)S(=O)(=O)c2cccc(C(=O)N4CCN(c5c(Cl)cncc5Cl)CC4)c2C3=O)cc1OC	i	i	i	44	i	i	i
O=C(CC1(O)C(=O)Nc2ccccc21)c1ccc(-n2cccc2)cc1 (stereo unspecified)	i	i	i	i	i	i	nt
O=C1NC[C@H](Cc2ccc(O)cc2)N(C[C@@H]2CCCN2C[C@H](Cc2ccccc2)N2C[C@H](Cc3ccc(O)cc3)N(CCc3ccccc3)C(=O)C2=O)C1=O	i	i	nt	i	nt	nt	nt
CCCOc1ccc(C(=O)NNC(=S)NC(=O)c2cc(-c3ccc(Cl)cc3)nc3ccccc23)cc1	i	i	i	78.8	i	i	i
SMILES	SUMO1-SIM PPI	LMPTP inh	DNMT1 block	NadD block	Scp-1 inhibitor	STEP block	NadD inh conf
O=C(NCC(c1ccco1)N1CCN(c2ccccc2)CC1)OCc1ccccc1 (stereo unspecified)	i	i	i	i	i	i	nt
Cc1ccccc1CSCCNC(=O)CN(c1ccc2c(c1)OCO2)S(C)(=O)=O	i	i	i	i	i	i	nt
COc1ccccc1/C=C/C=N/n1c(-c2cc(-c3ccccc3)n[nH]2)n[nH]c1=S	i	i	i	36	i	i	i
Oc1ccc(C[C@H]2CN([C@@H](Cc3ccc(O)cc3)CN3CCC[C@@H]3CN3C(=S)NC[C@@H]3Cc3ccccc3)C(=S)N2CCc2ccccc2)cc1	i	i	i	40	nt	i	i
COc1ccccc1NS(=O)(=O)c1cccc(-n2c(O)c(C=Nc3ccccc3C(=O)O)c3ccccc3c2=O)c1	i	i	i	31.1	i	i	54.0
O=C(COC(=O)c1ccccc1Nc1ccc(SC(F)F)cc1)NC1CC1	i	i	i	i	i	i	nt
O=C(Nc1ccn(CCCN(CCCn2ccc(NC(=O)OCc3ccccc3)nc2=O)CCc2cc3ccccc3[nH]2)c(=O)n1)OCc1ccccc1	i	i	i	70	i	i	55
O=C(Nc1ccncc1)c1ccc(Br)cc1	i	i	i	i	i	i	nt
CC(C)(C)c1ccc(-c2cc(C(=O)NNC(=O)Nc3ccccc3)c3ccccc3n2)cc1	i	i	i	37.2	i	i	i
Oc1ccc2ccccc2c1/C=C/c1ccc2c(Br)cc(Br)c(O)c2n1	i	i	i	58	i	i	i
Cc1cccc(CNC(=O)c2cc(S(=O)(=O)N3CCOCC3)cn2C)c1	i	i	i	i	i	i	nt
CC(=O)Nc1cccc(C(=O)OCCCOc2ccc(F)cc2)c1	i	i	i	i	i	i	nt
Cc1cc2nc(-c3ccc(SCC(=O)N4CCc5ccccc54)nc3)[nH]c2cc1C	i	i	i	33	i	i	i
C/C(=N\NC(=S)Nc1ccc(C)cc1)c1cccc(N)c1	i	i	i	27	i	i	i
CCCCNC(=O)/C(C#N)=C/c1ccc(-c2ccc(S(=O)(=O)N3CCOCC3)cc2)o1	i	i	i	i	i	i	nt
